According to the M2OR odorant receptor database:

What was measured:
Settings in all cases: stereoisomer not certain
[1] = test system: O52I2 I74L
Procedure, shortened: (§1)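 Each receptor–molecule pair is labelled responsive or non-responsive (inactive) according to whether the original authors judged the measured signal statistically different from baseline. The data were taken from the main text and supplementary material of published papers and checked for typos and inconsistencies. Assay methods differed by source, with transient luciferase assays in mammalian cell lines being common.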

[2] = test system: O52J3 T77A V128I Q141L
Procedure, shortened: as §1

[3] = test system: O52K1 A119T A149T
Procedure, shortened: as §1

[4] = test system: O52K1 Q52R
Procedure, shortened: as §1

[5] = test system: O52L1
Procedure, shortened: as §1

[6] = test system: O52M1 S305R
Procedure, shortened: as §1

[7] = test system: O52N1 R167C F247I
Procedure, shortened: as §1

[8] = test system: O52N2 S249A H264R
Procedure, shortened: as §1

[9] = test system: O52W1 H239R L254Q
Procedure, shortened: as §1

[10] = test system: O56A3
Procedure, shortened: as §1

[11] = test system: O56A4 I247A
Procedure, shortened: as §1

[12] = test system: O56A4 I247V
Procedure, shortened: as §1

[13] = test system: O56A4
Procedure, shortened: as §1

[14] = test system: O56A5 V104L
Procedure, shortened: as §1

[15] = test system: O56B1 C106R L214F
Procedure, shortened: as §1

[16] = test system: O56B1 L214F
Procedure, shortened: as §1

[17] = test system: O56B4
Procedure, shortened: as §1

[18] = test system: O5AC2
Procedure, shortened: as §1

[19] = test system: O5AK2 M92I
Procedure, shortened: as §1

[20] = test system: O5AN1 C142Y L289F
Procedure, shortened: as §1

Measured: odorant receptor agonist call;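 note: active if original authors judged signal statistically different from baseline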

Chain of O56A4 I247A (as listed by the source, stated change not applied): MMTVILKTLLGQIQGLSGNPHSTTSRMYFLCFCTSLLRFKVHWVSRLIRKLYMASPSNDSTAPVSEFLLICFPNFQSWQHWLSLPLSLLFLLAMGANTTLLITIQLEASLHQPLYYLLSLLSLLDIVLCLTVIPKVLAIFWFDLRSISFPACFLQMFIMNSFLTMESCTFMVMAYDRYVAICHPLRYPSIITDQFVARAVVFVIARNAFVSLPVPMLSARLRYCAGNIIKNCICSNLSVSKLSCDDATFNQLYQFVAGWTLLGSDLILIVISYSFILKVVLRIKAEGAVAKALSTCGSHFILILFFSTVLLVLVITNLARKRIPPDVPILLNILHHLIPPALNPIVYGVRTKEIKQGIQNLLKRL
Chain of O56B1 L214F (as listed by the source, stated change not applied): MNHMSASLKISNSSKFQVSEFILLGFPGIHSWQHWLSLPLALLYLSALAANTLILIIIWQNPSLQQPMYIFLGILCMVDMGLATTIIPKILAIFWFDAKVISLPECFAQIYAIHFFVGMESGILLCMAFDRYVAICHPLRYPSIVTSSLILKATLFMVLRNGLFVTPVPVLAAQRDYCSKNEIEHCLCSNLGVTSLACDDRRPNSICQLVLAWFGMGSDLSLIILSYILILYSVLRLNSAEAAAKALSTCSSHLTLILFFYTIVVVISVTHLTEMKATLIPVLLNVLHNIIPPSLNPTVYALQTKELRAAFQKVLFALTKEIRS
Chain of O52K1 Q52R (as listed by the source, stated change not applied): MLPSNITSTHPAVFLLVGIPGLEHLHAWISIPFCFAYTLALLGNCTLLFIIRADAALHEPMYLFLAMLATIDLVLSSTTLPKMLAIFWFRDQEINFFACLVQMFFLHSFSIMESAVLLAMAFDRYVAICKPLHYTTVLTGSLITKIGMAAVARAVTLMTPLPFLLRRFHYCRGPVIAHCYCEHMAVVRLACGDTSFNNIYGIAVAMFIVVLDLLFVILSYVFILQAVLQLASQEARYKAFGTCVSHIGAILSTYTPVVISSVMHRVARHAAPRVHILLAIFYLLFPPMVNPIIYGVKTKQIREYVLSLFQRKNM
Chain of O56A5 V104L (as listed by the source, stated change not applied): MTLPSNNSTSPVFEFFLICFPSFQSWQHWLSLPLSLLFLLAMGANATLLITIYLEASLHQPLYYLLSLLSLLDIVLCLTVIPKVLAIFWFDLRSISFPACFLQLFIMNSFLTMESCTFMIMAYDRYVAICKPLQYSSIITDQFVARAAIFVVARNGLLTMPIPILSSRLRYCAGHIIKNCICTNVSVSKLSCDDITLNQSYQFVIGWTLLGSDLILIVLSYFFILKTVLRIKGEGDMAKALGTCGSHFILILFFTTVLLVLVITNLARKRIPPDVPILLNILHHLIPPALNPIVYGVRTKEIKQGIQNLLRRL
Chain of O52I2 I74L (as listed by the source, stated change not applied): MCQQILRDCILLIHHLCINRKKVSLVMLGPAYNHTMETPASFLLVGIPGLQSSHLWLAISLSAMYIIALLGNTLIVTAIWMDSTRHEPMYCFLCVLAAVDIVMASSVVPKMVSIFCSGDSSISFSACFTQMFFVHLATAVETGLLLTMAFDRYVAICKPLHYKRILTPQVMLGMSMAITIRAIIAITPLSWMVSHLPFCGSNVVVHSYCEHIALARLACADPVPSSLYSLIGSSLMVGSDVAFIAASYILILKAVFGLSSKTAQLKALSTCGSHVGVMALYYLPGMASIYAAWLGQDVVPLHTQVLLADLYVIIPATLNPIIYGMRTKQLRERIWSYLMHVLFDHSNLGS
Chain of O5AC2 (as listed by the source): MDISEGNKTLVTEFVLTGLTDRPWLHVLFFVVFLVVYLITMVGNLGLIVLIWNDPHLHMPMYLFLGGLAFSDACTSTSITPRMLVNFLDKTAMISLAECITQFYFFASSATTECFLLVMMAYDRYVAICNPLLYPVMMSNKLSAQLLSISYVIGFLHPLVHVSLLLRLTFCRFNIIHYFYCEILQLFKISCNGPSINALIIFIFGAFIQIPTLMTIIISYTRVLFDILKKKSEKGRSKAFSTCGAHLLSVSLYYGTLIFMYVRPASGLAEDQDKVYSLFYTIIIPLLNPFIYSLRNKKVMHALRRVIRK
Chain of O52M1 S305R (as listed by the source, stated change not applied): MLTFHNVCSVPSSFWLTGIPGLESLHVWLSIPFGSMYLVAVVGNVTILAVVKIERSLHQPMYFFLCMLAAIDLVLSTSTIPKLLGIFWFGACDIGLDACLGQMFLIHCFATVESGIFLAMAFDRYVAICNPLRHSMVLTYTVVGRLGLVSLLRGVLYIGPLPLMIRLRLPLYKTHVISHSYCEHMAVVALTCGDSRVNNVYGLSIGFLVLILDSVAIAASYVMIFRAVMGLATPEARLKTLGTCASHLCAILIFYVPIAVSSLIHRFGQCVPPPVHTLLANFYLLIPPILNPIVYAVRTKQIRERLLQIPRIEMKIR
Chain of O56A3 (as listed by the source): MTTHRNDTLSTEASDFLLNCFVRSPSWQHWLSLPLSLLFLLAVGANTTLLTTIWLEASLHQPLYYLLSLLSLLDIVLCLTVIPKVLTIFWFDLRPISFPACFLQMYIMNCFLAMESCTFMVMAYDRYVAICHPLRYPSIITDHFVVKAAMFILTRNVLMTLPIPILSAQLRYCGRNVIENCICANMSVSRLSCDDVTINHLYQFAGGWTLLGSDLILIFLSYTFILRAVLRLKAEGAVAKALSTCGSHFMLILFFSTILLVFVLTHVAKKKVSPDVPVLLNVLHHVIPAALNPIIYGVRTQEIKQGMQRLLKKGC
Chain of O5AK2 M92I (as listed by the source, stated change not applied): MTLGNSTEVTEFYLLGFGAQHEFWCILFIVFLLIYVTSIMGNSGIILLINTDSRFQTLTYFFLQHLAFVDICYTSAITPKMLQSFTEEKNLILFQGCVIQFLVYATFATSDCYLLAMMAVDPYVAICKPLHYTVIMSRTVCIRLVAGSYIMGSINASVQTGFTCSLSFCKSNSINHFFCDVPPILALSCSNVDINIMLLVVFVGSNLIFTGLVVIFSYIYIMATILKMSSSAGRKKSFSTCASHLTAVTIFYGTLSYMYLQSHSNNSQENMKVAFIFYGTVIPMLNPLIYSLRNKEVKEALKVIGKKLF
Chain of O52L1 (as listed by the source): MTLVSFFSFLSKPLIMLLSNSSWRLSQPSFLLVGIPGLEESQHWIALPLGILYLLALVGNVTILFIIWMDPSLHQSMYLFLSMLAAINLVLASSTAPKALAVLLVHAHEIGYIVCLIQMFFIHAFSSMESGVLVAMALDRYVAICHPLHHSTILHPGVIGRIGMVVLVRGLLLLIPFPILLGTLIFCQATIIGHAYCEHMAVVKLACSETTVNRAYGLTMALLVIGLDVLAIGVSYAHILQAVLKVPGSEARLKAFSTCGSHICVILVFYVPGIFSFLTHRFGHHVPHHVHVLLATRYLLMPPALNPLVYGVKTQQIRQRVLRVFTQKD
Chain of O56B4 (as listed by the source): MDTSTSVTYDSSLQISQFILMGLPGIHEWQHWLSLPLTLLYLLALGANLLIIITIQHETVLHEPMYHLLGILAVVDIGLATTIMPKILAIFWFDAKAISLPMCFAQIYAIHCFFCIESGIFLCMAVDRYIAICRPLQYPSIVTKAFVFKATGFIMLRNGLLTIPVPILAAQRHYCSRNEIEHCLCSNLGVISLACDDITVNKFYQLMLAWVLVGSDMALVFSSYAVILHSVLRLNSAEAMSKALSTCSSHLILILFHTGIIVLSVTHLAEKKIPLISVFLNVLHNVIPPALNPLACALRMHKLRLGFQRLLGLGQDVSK
Chain of O56A4 I247V (as listed by the source, stated change not applied): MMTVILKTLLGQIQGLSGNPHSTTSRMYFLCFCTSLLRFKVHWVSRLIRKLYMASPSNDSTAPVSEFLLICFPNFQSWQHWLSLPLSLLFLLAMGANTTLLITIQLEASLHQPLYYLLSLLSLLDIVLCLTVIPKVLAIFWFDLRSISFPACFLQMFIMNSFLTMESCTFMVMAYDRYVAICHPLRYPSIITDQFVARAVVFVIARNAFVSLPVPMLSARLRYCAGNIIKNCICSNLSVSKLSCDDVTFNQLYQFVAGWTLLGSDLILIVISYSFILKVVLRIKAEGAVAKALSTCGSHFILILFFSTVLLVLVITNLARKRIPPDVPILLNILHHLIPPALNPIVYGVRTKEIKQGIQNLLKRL
Chain of O56A4 (as listed by the source): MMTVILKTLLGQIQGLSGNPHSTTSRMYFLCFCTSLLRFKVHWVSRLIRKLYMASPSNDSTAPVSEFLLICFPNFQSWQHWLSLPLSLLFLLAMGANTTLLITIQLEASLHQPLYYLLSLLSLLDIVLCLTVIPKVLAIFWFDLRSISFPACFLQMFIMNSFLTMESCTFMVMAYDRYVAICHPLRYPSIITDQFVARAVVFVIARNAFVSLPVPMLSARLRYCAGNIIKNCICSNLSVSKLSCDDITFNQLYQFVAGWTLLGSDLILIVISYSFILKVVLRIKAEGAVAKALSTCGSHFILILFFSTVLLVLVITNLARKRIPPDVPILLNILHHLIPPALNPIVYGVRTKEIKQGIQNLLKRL

C=CCOC(=O)Cc1ccccc1
inactive: [1] | [2] | [3] | [4] | [5] | [6] | [7] | [8] | [9] | [10] | [11] | [12] | [13] | [14] | [15] | [16] | [17] | [18] | [19] | [20]
